In ChEMBL document CHEMBL1142060, “Dysoxylins A-D, tetranortriterpenoids with potent anti-RSV activity from Dysoxylum gaudichaudianum” (J Nat Prod, 2007):
In brackets after ≈: the same amount, converted by molar mass.

Legend:
[1] = tested on: Respiratory syncytial virus; test: Antiviral activity against RSV A2 in MA104 cells by plaque reduction assay; format: functional, organism-based; conditions: human respiratory syncytial virus
Method in brief: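 MA-104 monolayers infected with 200 PFU/well RSV A2, adsorbed 2.5 h at 37 °C in serum-free MEM. Inoculum removed and agarose overlay added; each compound dilution plated in duplicate. Plaques counted after 4 days and expressed as percent of control. EC50 (µg/mL) derived by regression of mean percent of control at each concentration.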

[2] = tested on: Respiratory syncytial virus; test: Antiviral activity against RSV A2 in MA104 cells by CPE assay; format: functional, organism-based; conditions: human respiratory syncytial virus
Method in brief: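 RSV strain A2 grown in MA-104 cells; cells passaged in MEM with 9% fetal bovine serum and 0.1% NaHCO3. Cytopathic-effect inhibition read-out. Activity expressed as 50% effective concentration (EC50) in µg/mL.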

| Structure (SMILES) | EC50 [1] [µg/mL] | IC50 [1] [µg/mL] | EC50 [2] [µg/mL] | IC50 [2] [µg/mL] |
| --- | --- | --- | --- | --- |
| C/C=C(/C)C(=O)O[C@@H]1[C@@H]2OC[C@]3(C)[C@H](O)C[C@H](OC(C)=O)[C@@](C)([C@@H]23)[C@H]2C[C@H](OC(C)=O)[C@]3(C)C(=CC[C@H]3C3COC(=O)C3)[C@]12C (stereo partly drawn) [DYSOXYLIN A] | 150 (≈ 239 µM) | 112 (≈ 178 µM) | 2 (≈ 3.18 µM) | 150 (≈ 239 µM) |
| CC(=O)O[C@H]1C[C@H]2[C@](C)(C3=CC[C@@H](C4COC(=O)C4)[C@@]31C)[C@H](OC(=O)c1ccccc1)[C@@H]1OC[C@]3(C)[C@H](O)C[C@H](OC(C)=O)[C@@]2(C)[C@@H]13 (stereo partly drawn) [DYSOXYLIN B] | 30 (≈ 46.1 µM) | 7 (≈ 10.8 µM) | 4 (≈ 6.15 µM) | 16 (≈ 24.6 µM) |
| CCC(C)C(=O)O[C@@H]1[C@@H]2OC[C@]3(C)[C@H](O)C[C@H](OC(C)=O)[C@@](C)([C@@H]23)[C@H]2C[C@H](OC(C)=O)[C@]3(C)C(=CC[C@H]3C3COC(=O)C3)[C@]12C (stereo partly drawn) [DYSOXYLIN C] | 146 (≈ 231 µM) | 52 (≈ 82.4 µM) |  |  |
| CC(=O)O[C@H]1C[C@H]2[C@](C)(C3=CC[C@@H](C4COC(=O)C4)[C@@]31C)[C@H](OC(=O)/C=C(\C)C(C)C)[C@@H]1OC[C@]3(C)[C@H](O)C[C@H](OC(C)=O)[C@@]2(C)[C@@H]13 (stereo partly drawn) [DYSOXYLIN D] | 40 (≈ 60.9 µM) | 42 (≈ 63.9 µM) | 1 (≈ 1.52 µM) | > 200 |
| NC(=O)c1ncn([C@@H]2O[C@H](CO)[C@@H](O)[C@H]2O)n1 [RIBAVIRIN] | 20 (≈ 81.9 µM) | 460 (≈ 1880 µM) | 3.6 (≈ 14.7 µM) | 180 (≈ 737 µM) |
